From ChEMBL document CHEMBL4406857, “Discovery of new small molecule inhibitors targeting isocitrate dehydrogenase 1 (IDH1) with blood-brain barrier penetration” (Eur J Med Chem, 2019) come the findings set out here.

The target in data set [1] is T1, Isocitrate dehydrogenase [NADP] cytoplasmic (Homo sapiens, UniProt O75874, R132C). Put plainly: Inhibition of recombinant human C-terminal His8-tagged IDH1 R132C mutant expressed in Escherichia coli BL21 assessed as reduction in NADPH consumption using alpha-ketoglutarate as substrate preincubated for 60 mins followed by substrate addition and measured for 60 mins in presence of NADPH by diaphorase/resazurin-based fluorescence assay.
T1 sequence (O75874 2-414 R132C limits assumed): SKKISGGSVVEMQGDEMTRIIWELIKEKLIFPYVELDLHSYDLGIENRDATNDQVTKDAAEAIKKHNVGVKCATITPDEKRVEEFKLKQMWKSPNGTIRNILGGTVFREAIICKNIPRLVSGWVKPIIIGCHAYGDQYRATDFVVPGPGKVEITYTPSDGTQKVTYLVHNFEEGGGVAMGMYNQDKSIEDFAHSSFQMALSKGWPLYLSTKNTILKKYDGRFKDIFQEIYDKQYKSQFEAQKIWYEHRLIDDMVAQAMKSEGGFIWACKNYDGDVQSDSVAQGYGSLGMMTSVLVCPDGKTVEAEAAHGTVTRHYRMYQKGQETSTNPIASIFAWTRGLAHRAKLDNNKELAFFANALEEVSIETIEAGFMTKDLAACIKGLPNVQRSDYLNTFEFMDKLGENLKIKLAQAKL

Data set [2] deals with Isocitrate dehydrogenase [NADP] cytoplasmic (Homo sapiens, UniProt O75874, R132H). Put plainly: Inhibition of recombinant human C-terminal His8-tagged IDH1 R132H mutant expressed in Escherichia coli BL21 assessed as reduction in NADPH consumption using alpha-ketoglutarate as substrate preincubated for 60 mins followed by substrate addition measured for 60 mins in presence of NADPH by diaphorase/resazurin-based assay. Background: Resazurin is reduced to fluorescent resorufin, in cell work by metabolically active cells.
Sequence of Isocitrate dehydrogenase [NADP] cytoplasmic (Homo sapiens, UniProt O75874, R132H) (O75874 2-414 R132H limits assumed): as the sequence (O75874 2-414 R132C limits assumed) above, with C131H counted along it

Data set [3] deals with T1, Isocitrate dehydrogenase [NADP] cytoplasmic. Description: Inhibition of IDH1 R132C mutant in human HT1080 cells assessed as reduction in 2-HG production incubated with compound for 48 hrs by D2HG assay kit based fluorescence assay. It counts as cell-based.
Data set [4] can be described thus: Clearance in ICR mouse at 1 mg/kg, iv measured upto 24 hrs by LCMS analysis. It counts as ADME, organism-based. Particulars: in vivo. The procedure, abridged:
(§1)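 Male ICR mice (6-8 weeks, 20-25 g), nine animals, dosed 1 mg/kg by slow intravenous injection or 5 mg/kg orally. Blood sampled into EDTA at 5 min (iv only), 15 min, 30 min, 1, 2, 4, 8 and 24 h. Plasma stored at -20 °C, prepared by acetonitrile protein precipitation with dexamethasone internal standard, and analysed for parent compound. Values are means of three replicates.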

Data set [5] is described as follows: Volume of distribution at steady state in ICR mouse at 1 mg/kg, iv measured upto 24 hrs by LCMS analysis. In kind it is ADME, organism-based. As to conditions: in vivo, read-out: Vdss. In outline:
as §1

Data set [6] in a line: Half life in ICR mouse at 1 mg/kg, iv measured upto 24 hrs by LCMS analysis. In kind it is ADME, organism-based. As to conditions: in vivo. In outline:
as §1

Data set [7] in a line: AUC in ICR mouse at 1 mg/kg, iv measured upto 24 hrs by LCMS analysis. In kind it is ADME, organism-based. Also on record: time < 24 hr, dose 1 mg/kg, route intravenous. As to conditions: in vivo. The procedure, abridged:
as §1

Data set [8] is described as follows: Cmax in ICR mouse at 5 mg/kg, po measured upto 24 hrs by LCMS analysis. As to conditions: in vivo. In kind it is ADME, organism-based. Also on record: dose 5 mg/kg, route oral. In outline:
as §1

The nature of data set [9]: Half life in ICR mouse at 5 mg/kg, po measured upto 24 hrs by LCMS analysis. It counts as ADME, organism-based. Particulars: in vivo. The procedure, abridged: as §1
Data set [10] can be described thus: AUC in ICR mouse at 5 mg/kg, po measured upto 24 hrs by LCMS analysis. In kind it is ADME, organism-based. Details: dose 5 mg/kg, time < 24 hr, route oral. As to conditions: in vivo. The procedure, abridged:
as §1

Data set [11] can be described thus: Oral bioavailability in ICR mouse at 5 mg/kg measured upto 24 hrs by LCMS analysis. Particulars: in vivo; for bioavailability: ICR; for F: 24 h. In kind it is ADME, organism-based. In outline:
as §1

Data set [12] has as its target Isocitrate dehydrogenase [NADP] cytoplasmic (Homo sapiens, UniProt O75874). Put plainly: Inhibition of wild type recombinant human C-terminal His8-tagged IDH1 expressed in Escherichia coli BL21 assessed as reduction in NADP consumption using DL-isocitrate as substrate preincubated for 60 mins followed by substrate addition and measured for 60 mins in presence of NADP by diaphorase/resazurin-based fluorescence assay.

Data set [13] relates to Isocitrate dehydrogenase [NADP] cytoplasmic (Homo sapiens), O75874 [R132H]. Put plainly: Inhibition of human IDH1 R132H mutant transfected in GL261 cells assessed as reduction in 2-HG production at 100 nM incubated with compound for 48 hrs by D2HG assay kit based fluorescence assay. In kind it is cell-based.
Sequence of Isocitrate dehydrogenase [NADP] cytoplasmic (Homo sapiens), O75874 [R132H] (O75874 whole entry R132H): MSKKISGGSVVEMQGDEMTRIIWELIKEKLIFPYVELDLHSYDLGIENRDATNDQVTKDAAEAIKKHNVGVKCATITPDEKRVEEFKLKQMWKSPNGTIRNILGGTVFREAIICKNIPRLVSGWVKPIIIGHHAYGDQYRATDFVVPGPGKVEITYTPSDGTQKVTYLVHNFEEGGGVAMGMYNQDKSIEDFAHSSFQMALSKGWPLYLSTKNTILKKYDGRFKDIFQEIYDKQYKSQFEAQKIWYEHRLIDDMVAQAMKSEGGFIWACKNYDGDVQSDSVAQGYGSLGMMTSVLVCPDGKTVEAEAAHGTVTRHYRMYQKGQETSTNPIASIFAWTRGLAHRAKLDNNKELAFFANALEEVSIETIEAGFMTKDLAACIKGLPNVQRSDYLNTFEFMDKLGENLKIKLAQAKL
A short description of data set [14]: Drug uptake in plasma of athymic BALB/c nude mouse xenografted with human HT1080 cells at 50 to 150 mg/kg, po administered as a single dose via gavage measured upto 24 hrs post dosing by LC-MS/MS analysis. It counts as ADME, organism-based. Particulars: in vivo. In outline: (§2)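 Female athymic nude mice carrying subcutaneous right-flank HT1080 xenografts (5 × 10^6 cells in PBS/Matrigel 1:1). Compound given by oral gavage as a suspension in 0.5% MC + 0.5% Tween 80 in water, 10 ml/kg. Blood taken by orbital sinus bleed; brain and tumour collected at 2, 6, 12 and 24 h, homogenized in PBS. Samples acetonitrile-precipitated with dexamethasone internal standard and measured by LC/MS/MS.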
(In general: In xenograft studies the graft and the host belong to different species.)

The next data set has as its system HT-1080. Put plainly: In vivo inhibition of IDH1 R132C mutant in human HT1080 cells xenografted in athymic BALB/c nude mouse assessed as reduction in 2-HG level in tumor tissue at 50 mg/kg, po administered as a single dose via gavage measured upto 24 hrs post dosing by LC-MS/MS analysis. It counts as functional, organism-based. In outline:
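HT1080 subcutaneous xenografts in female athymic nude mice, randomized block design, 12 mice per group. Oral gavage of suspension (0.5% MC + 0.5% Tween 80 in water, 10 ml/kg). Tumours collected at 2, 6, 12 and 24 h and frozen in liquid nitrogen. 2-HG measured by LC/MS/MS; percent inhibition taken relative to vehicle-treated mice, reported as mean ± SEM.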

The nature of data set [15]: Drug uptake in brain of athymic BALB/c nude mouse xenografted with human HT1080 cells at 50 to 150 mg/kg, po administered as a single dose via gavage measured upto 24 hrs post dosing by LC-MS/MS analysis. It counts as ADME, organism-based. As to conditions: in vivo. In outline:
as §2

A short description of data set [16]: Drug uptake in tumor of athymic BALB/c nude mouse xenografted with human HT1080 cells at 50 to 150 mg/kg, po administered as a single dose via gavage measured upto 24 hrs post dosing by LC-MS/MS analysis. It counts as ADME, organism-based, Neoplasm. Particulars: in vivo. The procedure, abridged:
as §2

Data set [17] in a line: Drug uptake in plasma of athymic BALB/c nude mouse xenografted with human HT1080 cells at 50 mg/kg, po administered as a single dose via gavage measured upto 24 hrs post dosing by LC-MS/MS analysis. It counts as ADME, organism-based. As to conditions: in vivo. In outline: as §2
A short description of data set [18]: Drug uptake in brain of athymic BALB/c nude mouse xenografted with human HT1080 cells at 50 mg/kg, po administered as a single dose via gavage measured upto 24 hrs post dosing by LC-MS/MS analysis. It counts as ADME, organism-based. Particulars: in vivo. The procedure, abridged: as §2
A short description of data set [19]: Drug uptake in tumor of athymic BALB/c nude mouse xenografted with human HT1080 cells at 50 mg/kg, po administered as a single dose via gavage measured upto 24 hrs post dosing by LC-MS/MS analysis. It counts as ADME, organism-based, Neoplasm. Particulars: in vivo. In outline: as §2

The source made the active and inactive calls. The calls are words filed in the database; no cut-off is given here.

A word on the IC50: it is the point on the concentration scale where inhibition reaches its midpoint. The clearance is the rate of elimination divided by the concentration. A low value points to a low capacity for elimination. As usually defined, the half-life is the time in which the quantity being followed falls by half. Higher therefore signals slow decline. By AUC is commonly meant the area under the concentration-time curve, a measure of exposure. Lower therefore signals less exposure. What is called Cmax is the highest concentration seen after dosing.

Sequence of Isocitrate dehydrogenase [NADP] cytoplasmic (Homo sapiens, UniProt O75874) (O75874 whole entry): as the sequence (O75874 whole entry R132H) above, with H132R counted along it

Take `CC(C)[C@H]1COC(=O)N1c1ccnc(N[C@@H](C)c2ncn3c2CCc2cc(C(F)(F)F)ccc2-3)n1`: the IC50 in [1] was 9.3 nM; in data set [2] it was 1 nM; in [3] it was 12.5 nM. In [4], this compound showed a clearance of 109 mL/min/kg. Further, the Vd in data set [5] was 3 L/kg. Besides, the half-life in [6] was 0.5 h; in data set [9] it was 2 h. The exposure (AUC) at 24 h was 0.312 µM·h in data set [7] and 1.65 µM·h in data set [10]. In data set [8], this compound had a Cmax of 730 nM. Moreover, the bioavailability in [11] was 109%.

Regarding `C[C@H](Nc1nccc(N2C(=O)OC[C@@H]2[C@H](C)F)n1)c1ncn2c1CCc1cc(Cl)ccc1-2`, the half-inhibitory concentration (IC50) stood at 15.3 nM in data set [1], 2.3 nM in data set [2] and 53.7 nM in data set [3]. In data set [4], this compound displayed a clearance of 50 mL/min/kg. Moreover, in data set [5], the Vd came out at 4.3 L/kg. In addition, the half-life in data set [6] is 1.7 h; in data set [9], 3.4 h. Moreover, the values for the exposure (AUC) at 24 h in [7] and in [10] were 0.717 µM·h and 4.02 µM·h, respectively. Moreover, the peak level in [8] (Cmax) was 932 nM. In addition, in data set [11], the bioavailability was 117%.

Consider `C[C@H](Nc1nccc(N2C(=O)OC[C@@H]2[C@H](C)F)n1)c1ncn2c1CCc1cc(C(F)(F)F)ccc1-2`, for which the half-maximal inhibitory concentration (IC50) was 6680 nM in [12], 8.2 nM in data set [1], 4 nM in data set [2] and 15.9 nM in [3]. Also, the inhibition result (in data set [13]; in the data set with HT-1080) was “Active” in each case. The compound also registered a clearance in [4] of 23 mL/min/kg. Moreover, the Vd in [5] was found to be 2.3 L/kg. Further, the half-life in data set [6] is 1.5 h; in data set [9], 2.5 h. Also, the exposure (AUC) at 24 h in data set [7] stood at 1.44 µM·h; in [10] it was 11 µM·h. Further, the peak concentration (Cmax) in data set [8] is 1690 nM. Besides, the bioavailability in data set [11] came out at 150%. In addition, the Drug uptake entry in [14], in data set [15] and in [16] was “Active” in each case.

As to `C[C@H](Nc1nccc(N2C(=O)OC[C@@H]2[C@H](C)F)n1)c1ncn2c1COc1cc(C(F)(F)F)ccc1-2`, the half-inhibitory concentration (IC50) in data set [12] was 2840 nM; in [1], 9.4 nM; in data set [2], 2.7 nM; in data set [3] it was 12 nM. Further, the clearance in data set [4] amounted to 30 mL/min/kg. Besides, the Vd in [5] is 5.2 L/kg. In addition, the half-life is 2.1 h in [6] and 2.5 h in data set [9]. The AUC at 24 h was 1.02 µM·h in data set [7] and 8.46 µM·h in data set [10]. Further, the maximum concentration (Cmax) in data set [8] was 1120 nM. For the same compound, the F in data set [11] was determined as 152%.

Consider `C[C@H](Nc1ncc(F)c(N2C(=O)OC[C@@H]2[C@H](C)F)n1)c1ncn2c1CCc1cc(C(F)(F)F)ccc1-2`, for which the IC50 was 17 nM in [1] and 2.1 nM in [2]. In [4], this compound registered a clearance of 21 mL/min/kg. Moreover, the Vd in data set [5] turned out to be 2.1 L/kg. The half-life in [6] is 1.4 h; in [9] it was 2.5 h. Besides, the values for the exposure (AUC) at 24 h in [7] and in [10] were 1.52 µM·h and 12.7 µM·h, respectively. Further, the Cmax in data set [8] came out at 1700 nM. Further, the F in data set [11] is reported as 165%.

As to `N#Cc1ccnc(N2C(=O)CC[C@H]2C(=O)N(c2cncc(F)c2)[C@H](C(=O)NC2CC(F)(F)C2)c2ccccc2Cl)c1` [IVOSIDENIB], the clearance in data set [4] was determined as 9 mL/min/kg. For the same compound, the Vd in [5] stood at 1.5 L/kg. The half-life in data set [6] is 2.5 h; in data set [9], 3.5 h. Moreover, the figures for the AUC at 24 h in data set [7] and in [10] were 2.97 µM·h and 11.2 µM·h, respectively. The compound further came in with a Cmax in data set [8] of 2260 nM. In addition, the bioavailability in data set [11] was determined as 80%. Also, the Drug uptake entry in data set [17], in data set [18] and in [19] was “Active” each time.

Consider `C[C@H](Nc1nccc(N2C(=O)OC[C@@H]2[C@H](C)F)n1)c1ncn2c1COc1cc(Cl)ccc1-2`, for which the IC50 was 7100 nM in [12], 14.4 nM in data set [1], 2.2 nM in [2] and 60.3 nM in data set [3]. In data set [4], the clearance amounted to 39 mL/min/kg. Further, in data set [5], the Vd was 2.3 L/kg. Besides, the half-life in data set [6] was 1 h; in [9], 2.4 h. Moreover, the results for the exposure (AUC) at 24 h in [7] and in data set [10] were 0.917 µM·h and 5.01 µM·h, respectively. Further, the highest concentration (Cmax) in [8] worked out at 1210 nM. Moreover, the bioavailability in data set [11] was determined as 109%.
